Published values pooled from the literature.
Compare with care: the assays were run in different laboratories.
Mode: inhibitor
BCHE: Cholinesterase (BCHE, Equus caballus, UniProt P81908)

Structure (SMILES) | target | assay | system | IC50 [µM]
CC(C)(C)OC(=O)NC1CCCN(C(=O)C=Cc2ccccc2)C1 (stereo not shown) | BCHE | enzyme activity, Ellman | – | 43.7
CN1CC[C@@]2(C)c3cc(OC(=O)Nc4ccccc4)ccc3N(C)[C@@H]12 | Aldehyde dehydrogenase, dimeric NADP-preferring (ALDH3A1, Homo sapiens, UniProt P30838) | enzyme activity, fluorescence | – | < 10
O=C(O)C(/C=C/c1c(Cl)cccc1Cl)=N\Nc1nc(-c2ccc(Br)cc2)cs1 | BCHE | enzyme activity | – | 8.47
CC(=O)c1c(C)c2cnc(Nc3ccc(C4CCN(CCS(C)(=O)=O)CC4)cn3)nc2n(C2CCCC2)c1=O | Cytochrome P450 2B6 (CYP2B6, Homo sapiens, UniProt P20813) | enzyme activity | human, liver microsomes | > 10
O=C(O)C(/C=C/c1c(Cl)cccc1Cl)=N\Nc1nc(-c2ccc(F)cc2)cs1 | BCHE | enzyme activity | – | 4.04
COc1ccc(OC)c(/C=C/C(=O)N2CCCC(NC(=O)OC(C)(C)C)C2)c1 (stereo not shown) | BCHE | enzyme activity, Ellman | – | > 50
CCN(C)C(=O)Oc1ccc(CCC(=O)N(CC)Cc2ccccc2)cc1OC | BCHE | enzyme activity, Ellman | – | 12.7
O=C(N1CCC2(CC1)C[C@H](CN1CCCCS1(=O)=O)CCO2)C1(c2ccccc2)CCCC1 | DHX58 (Homo sapiens, UniProt Q96C10) | ATPase activity | – | > 50
CCN(CC)C(=O)Oc1ccc(/C=C/C(=O)NC2CCN(Cc3ccccc3)CC2)cc1 | BCHE | enzyme activity, Ellman | – | 15.2
O=C(O)C(/C=C/c1c(Cl)cccc1Cl)=N\Nc1nc(-c2ccc(Cl)cc2)cs1 | BCHE | enzyme activity | – | 7.36
CC(C)(C)OC(=O)NC1CCCN(C(=O)/C=C/c2cccc(F)c2)C1 (stereo not shown) | BCHE | enzyme activity, Ellman | – | 15.3
COc1cc(/C=C/C(=O)NC2CCN(Cc3ccccc3)CC2)ccc1OC(=O)N(C)C | BCHE | enzyme activity, Ellman | – | 9.6
CC(C)(C)OC(=O)NC1CCCN(C(=O)/C=C/c2cccc([N+](=O)[O-])c2)C1 (stereo not shown) | BCHE | enzyme activity, Ellman | – | > 50
CN(C)C(=O)Oc1ccc(/C=C/C(=O)NC2CCN(Cc3ccccc3)CC2)cc1 | BCHE | enzyme activity, Ellman | – | 11.5
CC(C)(C)OC(=O)NC1CCCN(C(=O)/C=C/c2ccc(Br)cc2)C1 (stereo not shown) | BCHE | enzyme activity, Ellman | – | 38.1
COc1cc(/C=C/C(=O)NC2CCN(Cc3ccccc3)CC2)ccc1OC(=O)N1CCCC1 | BCHE | enzyme activity, Ellman | – | 3.4
